Laboratory results published in ChEMBL document CHEMBL1151465, “Interactions of methylene blue with human disulfide reductases and their orthologues from Plasmodium falciparum” (Antimicrob Agents Chemother, 2008).

Assays:
[1] = target: T1, Thioredoxin reductase 1, cytoplasmic (Homo sapiens, UniProt Q16881); assay: Inhibition of human recombinant TrxR1 at pH 7.4
T1 sequence (Q16881 whole entry): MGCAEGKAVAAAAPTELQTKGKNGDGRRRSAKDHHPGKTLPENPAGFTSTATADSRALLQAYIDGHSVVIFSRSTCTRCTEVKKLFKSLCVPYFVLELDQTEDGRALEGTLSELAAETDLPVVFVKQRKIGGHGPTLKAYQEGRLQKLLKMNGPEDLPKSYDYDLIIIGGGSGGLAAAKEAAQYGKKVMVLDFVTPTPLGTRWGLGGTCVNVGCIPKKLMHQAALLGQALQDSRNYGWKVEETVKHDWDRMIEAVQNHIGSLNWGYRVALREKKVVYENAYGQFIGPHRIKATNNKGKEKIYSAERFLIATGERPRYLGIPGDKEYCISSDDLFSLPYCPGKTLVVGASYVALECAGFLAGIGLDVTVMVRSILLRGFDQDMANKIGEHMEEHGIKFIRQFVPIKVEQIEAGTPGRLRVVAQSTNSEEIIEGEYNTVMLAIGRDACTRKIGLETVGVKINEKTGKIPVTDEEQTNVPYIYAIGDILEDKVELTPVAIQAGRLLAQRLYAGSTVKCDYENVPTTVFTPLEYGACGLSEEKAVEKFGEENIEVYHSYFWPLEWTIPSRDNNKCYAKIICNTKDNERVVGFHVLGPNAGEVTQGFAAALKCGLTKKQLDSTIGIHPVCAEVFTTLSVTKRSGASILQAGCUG
Procedure, shortened: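 Human TrxR (recombinant, or from placenta) was assayed at 10 mU/ml, 25°C, with its physiological substrate. The buffer was 100 mM potassium phosphate and 2 mM EDTA at pH 7.4, with NADPH as reductant. Routine measurements used His-tagged human thioredoxin 1 Cys73Ser. MB came from stocks in water. IC50 values were treated as Ki, assuming noncompetitive inhibition.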

Plasmodium falciparum = assay: Antiplasmodial activity after 42 hrs against chloroquine-resistant Plasmodium falciparum K1 treated for 6 hrs by Giemsa stain; type: functional, organism-based
[2] = target: T2, Dihydrolipoyl dehydrogenase (Plasmodium falciparum, UniProt Q6KCB6); assay: Inhibition of Plasmodium falciparum recombinant dihydrolipoamide dehydrogenase at pH 7.3
T2 sequence (Q6KCB6 whole entry): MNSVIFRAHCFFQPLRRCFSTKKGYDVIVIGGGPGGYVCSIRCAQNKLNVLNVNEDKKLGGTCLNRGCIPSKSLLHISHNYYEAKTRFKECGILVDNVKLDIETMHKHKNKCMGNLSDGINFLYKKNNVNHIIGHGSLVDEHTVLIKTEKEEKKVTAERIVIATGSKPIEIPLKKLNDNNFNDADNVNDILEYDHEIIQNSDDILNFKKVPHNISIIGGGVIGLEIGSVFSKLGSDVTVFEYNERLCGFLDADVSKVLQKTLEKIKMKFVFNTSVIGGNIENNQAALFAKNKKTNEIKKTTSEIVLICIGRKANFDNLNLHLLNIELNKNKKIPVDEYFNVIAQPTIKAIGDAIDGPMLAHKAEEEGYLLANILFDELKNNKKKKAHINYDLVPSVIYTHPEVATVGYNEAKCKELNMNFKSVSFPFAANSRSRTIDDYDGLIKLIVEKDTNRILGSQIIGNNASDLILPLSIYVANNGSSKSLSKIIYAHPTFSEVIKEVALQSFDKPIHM

[3] = target: T3, Glutathione reductase, mitochondrial (Homo sapiens, UniProt P00390); assay: Inhibition of human recombinant glutathione reductase at pH 6.9
T3 sequence (P00390 whole entry): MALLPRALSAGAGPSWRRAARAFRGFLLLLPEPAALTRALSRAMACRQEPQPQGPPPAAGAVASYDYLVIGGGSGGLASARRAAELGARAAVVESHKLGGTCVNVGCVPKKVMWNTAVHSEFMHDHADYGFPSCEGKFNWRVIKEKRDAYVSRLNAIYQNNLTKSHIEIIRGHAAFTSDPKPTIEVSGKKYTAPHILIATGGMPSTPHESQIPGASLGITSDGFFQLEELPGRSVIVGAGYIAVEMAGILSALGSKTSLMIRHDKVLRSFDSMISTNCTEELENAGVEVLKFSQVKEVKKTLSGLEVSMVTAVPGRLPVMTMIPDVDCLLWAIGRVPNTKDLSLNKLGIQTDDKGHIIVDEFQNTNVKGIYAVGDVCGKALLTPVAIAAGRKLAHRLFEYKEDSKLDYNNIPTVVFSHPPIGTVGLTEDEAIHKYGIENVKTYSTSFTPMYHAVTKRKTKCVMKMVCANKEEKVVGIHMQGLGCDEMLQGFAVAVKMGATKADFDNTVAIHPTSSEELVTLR
Procedure, shortened: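 Recombinant human GR was assayed with its physiological disulfide substrate at 10 mU/ml enzyme and 25°C. The buffer was 47 mM potassium phosphate, 1 mM EDTA and 200 mM KCl at pH 6.9, with NADPH as reductant. MB came from stocks in water. IC50 values were treated as Ki, assuming noncompetitive inhibition.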

[4] = Inhibition of Plasmodium falciparum glutathione reductase at pH 6.9
Procedure, shortened: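 Recombinant P. falciparum GR, assayed at 25°C in 47 mM potassium phosphate, 1 mM EDTA, 200 mM KCl (pH 6.9). Physiological GSSG reduction was run with 10 mU/ml enzyme and NADPH. IC50 values were taken as Ki, assuming noncompetitive inhibition.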

[5] = Inhibition of human recombinant glutathione reductase C58A mutant expressed in Escherichia coli SG5 at pH 6.9
[6] = Inhibition of human recombinant glutathione reductase C58A/C63A mutant expressed in Escherichia coli SG5 at pH 6.9
Albumin = Albumin (Bos taurus, UniProt P02769); assay: Binding affinity to bovine serum albumin by fluorescence spectroscopy; type: ADME; details: read-out: Kdiss
Albumin, sequence (P02769 whole entry): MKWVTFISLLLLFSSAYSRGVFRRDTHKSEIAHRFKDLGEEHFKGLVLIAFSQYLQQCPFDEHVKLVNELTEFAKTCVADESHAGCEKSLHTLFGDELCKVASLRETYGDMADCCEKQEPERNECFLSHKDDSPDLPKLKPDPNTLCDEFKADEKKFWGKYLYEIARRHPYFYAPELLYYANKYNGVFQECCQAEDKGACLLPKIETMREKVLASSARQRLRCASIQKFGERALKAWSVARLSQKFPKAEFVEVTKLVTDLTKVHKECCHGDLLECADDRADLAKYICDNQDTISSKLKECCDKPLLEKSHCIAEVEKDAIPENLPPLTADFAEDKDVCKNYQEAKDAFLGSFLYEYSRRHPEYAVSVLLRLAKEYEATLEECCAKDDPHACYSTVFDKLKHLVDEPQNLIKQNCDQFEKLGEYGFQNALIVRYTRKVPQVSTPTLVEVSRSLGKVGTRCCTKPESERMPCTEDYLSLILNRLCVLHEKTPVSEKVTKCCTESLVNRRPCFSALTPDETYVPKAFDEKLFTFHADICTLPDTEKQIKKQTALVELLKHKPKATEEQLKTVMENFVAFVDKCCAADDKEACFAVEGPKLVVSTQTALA

[7] = Inhibition of human recombinant glutathione reductase C63A mutant expressed in Escherichia coli SG5 at pH 6.9
[8] = target: T4, Dihydrolipoyl dehydrogenase, mitochondrial (Sus scrofa, UniProt P09623); assay: Inhibition of pig recombinant dihydrolipoamide dehydrogenase at pH 7.3
T4 sequence (P09623 whole entry): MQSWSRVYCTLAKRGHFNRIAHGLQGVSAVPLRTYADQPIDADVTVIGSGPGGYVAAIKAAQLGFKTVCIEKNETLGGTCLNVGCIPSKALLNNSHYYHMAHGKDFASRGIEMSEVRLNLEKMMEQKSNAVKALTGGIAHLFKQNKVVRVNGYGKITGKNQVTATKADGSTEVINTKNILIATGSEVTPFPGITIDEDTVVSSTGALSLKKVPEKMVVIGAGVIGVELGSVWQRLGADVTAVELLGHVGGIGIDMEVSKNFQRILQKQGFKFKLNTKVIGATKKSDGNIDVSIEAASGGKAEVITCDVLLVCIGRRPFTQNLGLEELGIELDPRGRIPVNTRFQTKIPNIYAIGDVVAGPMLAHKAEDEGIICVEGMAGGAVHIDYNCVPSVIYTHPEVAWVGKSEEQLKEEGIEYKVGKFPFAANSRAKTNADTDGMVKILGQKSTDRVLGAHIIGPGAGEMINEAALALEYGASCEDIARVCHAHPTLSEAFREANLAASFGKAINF

[9] = Stability at pH 5.0; type: physicochemical; details: buffer
[10] = Inhibition of Plasmodium falciparum thioredoxin reductase at pH 7.4
Procedure, shortened: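 Recombinant P. falciparum TrxR, at 25°C in 100 mM potassium phosphate, 2 mM EDTA (pH 7.4). Cognate-substrate reaction was run with 10 mU/ml enzyme, NADPH and P. falciparum thioredoxin 1 as substrate. IC50 taken as Ki, assuming noncompetitive inhibition.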

[11] = Dissociation constant, pKa of the compound; type: physicochemical
[12] = Solubility in 100 mM phosphate buffer at pH 7.0; type: physicochemical

SMILES: CN(C)c1ccc2nc3ccc(N(C)C)cc3[s+]c2c1.[Cl-] [METHYLENE BLUE ANHYDROUS]
- IC50 [1]: 30 µM
- EC50 (Plasmodium falciparum): 0.0065 µM
- IC50 [2]: > 1000 µM
- IC50 [3]: 16.4 µM
- IC50 [4]: 5.4 µM
- IC50 [5]: Not Active
- IC50 [6]: Not Active
- Kd (Albumin): 2.9 µM
- IC50 [7]: Not Active
- IC50 [8]: > 1000 µM
- Stability [9]: Stable
- IC50 [10]: 59 µM

SMILES: CN(C)c1ccc2c(c1)Sc1cc(N(C)C)ccc1N2 [HYDROMETHYLTHIONINE]
- pKa [11]: 4.5
- solubility [12]: < 50 µM
